Data as given in publication PMC6511231 (Cell reports, 2018).

What was measured:
[1] = biological target: T1, mouse LIN28Δ, mouse TUT4 and pre-let-7g (Mus musculus, UniProt Q8K3Y3); assay: LIN28-mediated let-7 oligouridylation assay; format: biochemical; details: 40 μM compound, 37°C, denaturing PAGE
T1 sequence (Q8K3Y3 16-184): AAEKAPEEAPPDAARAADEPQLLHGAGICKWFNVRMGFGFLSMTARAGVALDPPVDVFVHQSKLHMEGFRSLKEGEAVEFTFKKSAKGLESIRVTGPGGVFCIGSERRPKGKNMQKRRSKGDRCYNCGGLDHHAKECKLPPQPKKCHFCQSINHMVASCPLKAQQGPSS
T1 sequence (B2RX14 230-1424 partner): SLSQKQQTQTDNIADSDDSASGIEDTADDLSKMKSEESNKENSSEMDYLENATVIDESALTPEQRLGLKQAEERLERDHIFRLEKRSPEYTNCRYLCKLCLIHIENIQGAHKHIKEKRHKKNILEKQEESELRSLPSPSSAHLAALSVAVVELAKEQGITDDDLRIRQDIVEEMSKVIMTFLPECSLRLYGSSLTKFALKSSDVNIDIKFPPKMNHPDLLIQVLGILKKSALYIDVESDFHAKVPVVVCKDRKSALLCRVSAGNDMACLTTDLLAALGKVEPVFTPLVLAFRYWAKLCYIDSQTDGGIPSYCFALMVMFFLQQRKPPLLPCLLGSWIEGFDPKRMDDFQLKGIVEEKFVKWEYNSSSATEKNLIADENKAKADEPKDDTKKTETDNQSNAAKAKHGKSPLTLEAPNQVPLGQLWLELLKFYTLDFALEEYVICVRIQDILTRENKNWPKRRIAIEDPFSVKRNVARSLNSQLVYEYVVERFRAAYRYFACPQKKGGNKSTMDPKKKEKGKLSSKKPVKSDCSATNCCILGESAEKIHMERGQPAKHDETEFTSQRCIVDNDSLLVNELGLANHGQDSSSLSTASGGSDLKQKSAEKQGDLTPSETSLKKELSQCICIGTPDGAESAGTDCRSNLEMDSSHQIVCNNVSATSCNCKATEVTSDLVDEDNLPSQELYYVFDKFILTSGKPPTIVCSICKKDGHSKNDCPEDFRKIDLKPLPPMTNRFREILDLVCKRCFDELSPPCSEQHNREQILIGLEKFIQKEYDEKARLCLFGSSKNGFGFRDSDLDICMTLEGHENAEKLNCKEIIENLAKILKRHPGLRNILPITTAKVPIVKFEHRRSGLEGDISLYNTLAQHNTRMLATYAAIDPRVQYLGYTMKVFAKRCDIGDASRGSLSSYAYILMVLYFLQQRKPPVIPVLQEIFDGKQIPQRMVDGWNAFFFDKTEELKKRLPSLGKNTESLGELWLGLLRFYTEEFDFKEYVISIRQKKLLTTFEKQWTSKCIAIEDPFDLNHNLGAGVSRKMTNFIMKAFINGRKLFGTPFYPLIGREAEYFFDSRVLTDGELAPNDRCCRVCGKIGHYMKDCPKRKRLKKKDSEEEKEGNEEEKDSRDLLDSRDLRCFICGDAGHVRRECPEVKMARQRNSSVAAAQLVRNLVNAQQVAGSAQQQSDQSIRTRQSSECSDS
Outline: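 Mouse LIN28A, mouse TUT4 (230–1424) and in vitro-transcribed, T4 PNK-radiolabelled pre-let-7g were incubated with test compound (40 μM screen; 80 μM follow-up) for 40 min at 37°C. Buffer: 20 mM Tris 7.5, 5% glycerol, 6 mM MgCl2, 6 mM DTT, 50 μM ZnCl2, 40 mM KCl, 200 μM UTP. Reactions were stopped with EDTA/SDS/proteinase K (50°C, 30 min) and run on denaturing PAGE. RNA and DMSO served as controls.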

[2] = biological target: human LIN28Δ:preE-let-7f complex (Homo sapiens, UniProt Q9H9Z2); assay: Differential scanning fluorimetry; format: binding; details: SYPRO Orange; 63°C without compound
human LIN28Δ:preE-let-7f complex, sequence (Q9H9Z2 16-187, stated change not applied, one chain of several): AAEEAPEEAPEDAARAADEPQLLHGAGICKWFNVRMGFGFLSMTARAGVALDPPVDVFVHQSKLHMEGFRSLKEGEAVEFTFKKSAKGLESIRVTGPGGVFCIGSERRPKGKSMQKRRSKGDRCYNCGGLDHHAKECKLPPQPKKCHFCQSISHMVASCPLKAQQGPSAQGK

[3] = test system: HeLaLIN28B; assay: let-7-sensitive dual luciferase reporter assay, HeLaLIN28B; format: cell-based, human; details: LI71 50–100 μM, 48 hr
Outline: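 HeLa clone stably expressing N-FLAG-LIN28B at low level, from retroviral transduction, puromycin selection and single-cell sorting. Cells were lentivirally transduced with the let-7 dual luciferase sensor: LTR-driven Renilla with eight let-7 sites in the 3′ UTR plus HSV-TK firefly control, as a G418-selected polyclonal pool. Cells received test compound or DMSO vehicle, then were lysed for dual luciferase readout normalised to blank samples.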

[4] = test system: HeLa control cells expressing GFP and not LIN28; assay: let-7-sensitive dual luciferase reporter assay, GFP control cells; format: cell-based, human; details: up to 100 μM
Outline: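 HeLa cells were retrovirally transduced with FLAG-GFP (or LIN28) cDNA, puromycin-selected and single-cell cloned. They were then lentivirally given an 8×let-7-site Renilla/HSV-TK firefly cassette and selected with G418 as polyclonal populations. Cells were exposed to up to 100 μM test compound, lysed, and read for dual luciferase with firefly as internal control. Values were normalised to blanks.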

[5] = biological target: CSD (residues 16–136) of LIN28 (Homo sapiens, UniProt Q9H9Z2); assay: Saturation transfer difference spectroscopy, CSD; format: binding; details: CSD alone
CSD (residues 16–136) of LIN28, sequence (Q9H9Z2 16-136): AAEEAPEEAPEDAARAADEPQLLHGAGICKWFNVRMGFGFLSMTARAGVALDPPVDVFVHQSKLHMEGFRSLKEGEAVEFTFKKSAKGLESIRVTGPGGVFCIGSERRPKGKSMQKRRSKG
Outline: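 Protein was dialysed overnight into 20 mM Bis-Tris pH 6.0, 100 mM NaCl, 10% v/v glycerol-d8, 5 mM DTT and D2O. Test compound was dissolved in DMSO-d6. Samples held 100 μM compound and 5 μM protein in dialysis buffer. STD spectra were collected at 700 MHz, irradiating the macromolecule only at −2 ppm, with a 2 s transfer delay.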

Inhibition of LIN28-mediated oligouridylation [1]: completely inhibited
Melting temperature of LIN28Δ:preE-let-7f complex with compound [2]: 60 °C
Compound: CCOc1cccc2c1N[C@@H](c1ccc(C(=O)O)cc1)[C@H]1CC=C[C@@H]21 [LI71]
Relative Renilla luciferase activity [3]: significantly reduce the relative Renilla luciferase activity
Relative Renilla luciferase activity [4]: did not show an effect
Saturation transfer difference signals [5]: induces the LI71 saturation transfer difference signals
